Assay results as given in ChEMBL document CHEMBL1641580, “Identification of 3-phenylaminoquinolinium and 3-phenylaminopyridinium salts as new agents against opportunistic fungal pathogens” (Bioorg Med Chem, 2011).
Calls of active or inactive are those of the source. The rule behind the calls is not given here.

How the values were obtained:
Aspergillus fumigatus [1] = assay: Fungicidal activity against Aspergillus fumigatus ATCC 90906; format: functional
Candida albicans [2] = assay: Antifungal activity against Candida albicans ATCC 90028 assessed as inhibition of fungal growth by alamar blue assay; format: functional, organism-based
Procedure, shortened: (§1)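 Broth microdilution modified from NCCLS. DMSO stocks serially diluted in saline and plated in duplicate. Inoculum set by 0.5 McFarland standard. Media: C. albicans in SDB or RPMI 1640; C. neoformans in SDB; A. fumigatus in RPMI-1640 + 5% Alamar Blue. Highest final concentration 20 µg/mL. Plates read before and after incubation by fluorescence 544ex/590em (A. fumigatus) or OD 630 nm. IC50 from percent growth vs concentration.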

Aspergillus fumigatus [3] = assay: Antifungal activity against Aspergillus fumigatus ATCC 90906 assessed as inhibition of fungal growth by alamar blue assay; format: functional, organism-based; procedure, shortened: as §1
[4] = Cytotoxicity against african green monkey Vero cells after 48 hrs by neutral red assay; format: cell-based; conditions: chlorocebus sabaeus, read-out: TC50
Procedure, shortened: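 Vero kidney fibroblasts seeded at 25,000 cells/well and grown 24 h, then exposed to samples up to 20 µg/ml for 48 h. Viable cells measured by neutral red assay. IC50 taken from growth-inhibition vs concentration curves. DMSO served as vehicle control.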

Cryptococcus neoformans [5] = assay: Antifungal activity against Cryptococcus neoformans ATCC 90113 by microscopy; format: functional
Procedure, shortened: (§2)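 Modified NCCLS microdilution. Samples in DMSO serially diluted in saline and tested in duplicate against inocula standardized to 0.5 McFarland. Highest final concentration 20 µg/mL. MIC read visually as the lowest concentration with no detectable growth (for Alamar Blue wells, no blue-to-pink change).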

Cryptococcus neoformans [6] = assay: Antifungal activity against Cryptococcus neoformans ATCC 90113 assessed as inhibition of fungal growth by alamar blue assay; format: functional, organism-based; procedure, shortened: as §1
Cryptococcus neoformans [7] = assay: Fungicidal activity against Cryptococcus neoformans ATCC 90113; format: functional
Aspergillus fumigatus [8] = assay: Antifungal activity against Aspergillus fumigatus ATCC 90906 by microscopy; format: functional
Procedure, shortened: as §2, with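 “McFarland. Broths: C. albicans SDB or RPMI 1640; C. neoformans SDB; A. fumigatus YM broth.” for “McFarland.”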

Candida albicans [9] = assay: Antifungal activity against Candida albicans ATCC 90028 by microscopy; format: functional
Procedure, shortened: as §2, with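 “McFarland. Broths: C. albicans SDB or RPMI 1640; C. neoformans SDB; A. fumigatus YM broth.” for “McFarland.”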

Candida albicans [10] = assay: Fungicidal activity against Candida albicans ATCC 90028; format: functional
Aspergillus fumigatus [11] = assay: Antifungal activity against Aspergillus fumigatus ATCC 90906 assessed as inhibition of fungal growth at 20 ug/mL by alamar blue assay; format: functional, organism-based; procedure, shortened: as §1
[12] = Aspergillus fumigatus, ATCC 90906, read-out: IC50

Compound `Cc1cccc(N(CCCCCC2CCCCC2)c2ccc[n+](C)c2)c1.[I-]` has an MFC (Aspergillus fumigatus [1]) of 20 µg/mL, an IC50 (Candida albicans [2]) of 3 µg/mL and an IC50 (Aspergillus fumigatus [3]; [12]) of 8.7 µg/mL. The CC50 at 48 h [4] was > 10 µg/mL, the MIC (Cryptococcus neoformans [5]) was 2.5 µg/mL and the IC50 (Cryptococcus neoformans [6]) was 1.4 µg/mL. It also gave an MFC (Cryptococcus neoformans [7]) of 2.5 µg/mL, an MIC (Aspergillus fumigatus [8]) of 10 µg/mL and an MIC (Candida albicans [9]) of 5 µg/mL. For the same compound, the MFC (Candida albicans [10]) was 10 µg/mL.

In the case of `Clc1ccc(Nc2cc3ccccc3[n+](CCCCCC3CCCCC3)c2)cc1.[I-]`, the IC50 (Candida albicans [2]) is reported as 2 µg/mL, the IC50 (Aspergillus fumigatus [3]) is reported as “Not Active” and the CC50 at 48 h [4] is reported as > 10 µg/mL. The MIC (Cryptococcus neoformans [5]) was 1.6 µg/mL, the IC50 (Cryptococcus neoformans [6]) was 1 µg/mL and the MFC (Cryptococcus neoformans [7]) was > 20 µg/mL. For the same compound, the MIC (Candida albicans [9]) was > 20 µg/mL.

In the case of `[I-].c1ccc(Nc2cc3ccccc3[n+](CCCCCC3CCCCC3)c2)cc1`, the MFC (Aspergillus fumigatus [1]) is reported as 10 µg/mL, the IC50 (Candida albicans [2]) is reported as 3.5 µg/mL and the IC50 (Aspergillus fumigatus [3]; [12]) is reported as 1 µg/mL. For the same compound, the MIC (Cryptococcus neoformans [5]) was 2.5 µg/mL, the IC50 (Cryptococcus neoformans [6]) was 1.5 µg/mL and the MFC (Cryptococcus neoformans [7]) was 10 µg/mL. For the same compound, the MIC (Aspergillus fumigatus [8]) was 2.5 µg/mL, the MIC (Candida albicans [9]) was 10 µg/mL and the MFC (Candida albicans [10]) was > 20 µg/mL.

In the case of `COc1cccc(N(CCCCCC2CCCCC2)c2ccc[n+](C)c2)c1.[I-]`, the IC50 (Candida albicans [2]) is reported as 8.9 µg/mL, the CC50 at 48 h [4] is reported as > 10 µg/mL and the MIC (Cryptococcus neoformans [5]) is reported as 5 µg/mL. The IC50 (Cryptococcus neoformans [6]) was 3.6 µg/mL, the MFC (Cryptococcus neoformans [7]) was 5 µg/mL and the MIC (Candida albicans [9]) was 20 µg/mL. The MFC (Candida albicans [10]) was > 20 µg/mL and the inhibition (Aspergillus fumigatus [11]) was “inactive”.

In the case of `CSc1ccc(N(CCCCCC2CCCCC2)c2ccc[n+](C)c2)cc1.[I-]`, the MFC (Aspergillus fumigatus [1]) is reported as 10 µg/mL, the IC50 (Candida albicans [2]) is reported as 2 µg/mL and the IC50 (Aspergillus fumigatus [3]; [12]) is reported as 6.4 µg/mL. The CC50 at 48 h [4] was > 10 µg/mL, the MIC (Cryptococcus neoformans [5]) was 1.3 µg/mL and the IC50 (Cryptococcus neoformans [6]) was 1.2 µg/mL. For the same compound, the MFC (Cryptococcus neoformans [7]) was 2.5 µg/mL, the MIC (Aspergillus fumigatus [8]) was 10 µg/mL and the MIC (Candida albicans [9]) was 5 µg/mL. The MFC (Candida albicans [10]) was 10 µg/mL.

For `C[n+]1cccc(N(CCCCCC2CCCCC2)c2ccccc2Cl)c1.[I-]`, the MFC (Aspergillus fumigatus [1]) was > 20 µg/mL, the IC50 (Candida albicans [2]) was 2.8 µg/mL and the IC50 (Aspergillus fumigatus [3]; [12]) was 18 µg/mL. It also gave an MIC (Cryptococcus neoformans [5]) of 2.5 µg/mL, an IC50 (Cryptococcus neoformans [6]) of 2 µg/mL and an MFC (Cryptococcus neoformans [7]) of 2.5 µg/mL. For the same compound, the MIC (Aspergillus fumigatus [8]) was > 20 µg/mL, the MIC (Candida albicans [9]) was 5 µg/mL and the MFC (Candida albicans [10]) was 5 µg/mL.

In the case of `C[n+]1cccc(N(CCCCCC2CCCCC2)c2ccc(Cl)cc2)c1.[I-]`, the IC50 (Candida albicans [2]) is reported as 1.5 µg/mL, the IC50 (Aspergillus fumigatus [3]; [12]) is reported as 1 µg/mL and the CC50 at 48 h [4] is reported as > 10 µg/mL. It also gave an MIC (Cryptococcus neoformans [5]) of 1.6 µg/mL, an IC50 (Cryptococcus neoformans [6]) of 1 µg/mL and an MIC (Aspergillus fumigatus [8]) of 1.6 µg/mL. The MIC (Candida albicans [9]) was 3.1 µg/mL.

For `C[n+]1cc(N(CCCCCC2CCCCC2)c2ccccc2Cl)cc2ccccc21.[I-]`, the MFC (Aspergillus fumigatus [1]) was 20 µg/mL, the IC50 (Candida albicans [2]) was 0.63 µg/mL and the IC50 (Aspergillus fumigatus [3]; [12]) was 3.1 µg/mL. For the same compound, the MIC (Cryptococcus neoformans [5]) was 0.3 µg/mL, the IC50 (Cryptococcus neoformans [6]) was 0.2 µg/mL and the MFC (Cryptococcus neoformans [7]) was 0.6 µg/mL. It also gave an MIC (Aspergillus fumigatus [8]) of 5 µg/mL, an MIC (Candida albicans [9]) of 1.3 µg/mL and an MFC (Candida albicans [10]) of 1.3 µg/mL.

With `C[n+]1c2ccccc2cc2[nH]c3ccc(Cl)cc3c21.[I-]` the IC50 (Candida albicans [2]) was 4.5 µg/mL, the IC50 (Aspergillus fumigatus [3]; [12]) was > 20 µg/mL and the CC50 at 48 h [4] was 1.5 µg/mL. For the same compound, the MIC (Cryptococcus neoformans [5]) was > 20 µg/mL, the IC50 (Cryptococcus neoformans [6]) was 15 µg/mL and the MIC (Candida albicans [9]) was > 20 µg/mL.

With `C[n+]1c2cc(Cl)ccc2cc2[nH]c3ccccc3c21.O=S(=O)([O-])C(F)(F)F` the IC50 (Candida albicans [2]) was 3 µg/mL, the IC50 (Aspergillus fumigatus [3]; [12]) was > 20 µg/mL and the CC50 at 48 h [4] was 2.1 µg/mL. For the same compound, the MIC (Cryptococcus neoformans [5]) was > 20 µg/mL, the IC50 (Cryptococcus neoformans [6]) was 15 µg/mL and the MIC (Candida albicans [9]) was > 20 µg/mL.

Compound `C[n+]1cc(N(CCCCCC2CCCCC2)c2ccc(Cl)cc2)cc2ccccc21.[I-]` has an MFC (Aspergillus fumigatus [1]) of 10 µg/mL, an IC50 (Candida albicans [2]) of 0.5 µg/mL and an IC50 (Aspergillus fumigatus [3]; [12]) of 0.8 µg/mL. For the same compound, the CC50 at 48 h [4] was 10 µg/mL, the MIC (Cryptococcus neoformans [5]) was 0.6 µg/mL and the IC50 (Cryptococcus neoformans [6]) was 0.4 µg/mL. The MFC (Cryptococcus neoformans [7]) was 2.5 µg/mL, the MIC (Aspergillus fumigatus [8]) was 1.3 µg/mL and the MIC (Candida albicans [9]) was 1.3 µg/mL. For the same compound, the MFC (Candida albicans [10]) was 5 µg/mL.

With `Clc1ccc(Nc2cc3ccccc3[n+](CCCCCc3ccccc3)c2)cc1.[I-]` the MFC (Aspergillus fumigatus [1]) was > 20 µg/mL, the IC50 (Candida albicans [2]) was 15 µg/mL and the IC50 (Aspergillus fumigatus [3]; [12]) was 10 µg/mL. The CC50 at 48 h [4] was > 25 µg/mL, the MIC (Cryptococcus neoformans [5]) was 6.3 µg/mL and the IC50 (Cryptococcus neoformans [6]) was 4 µg/mL. For the same compound, the MFC (Cryptococcus neoformans [7]) was 12.5 µg/mL, the MIC (Aspergillus fumigatus [8]) was > 20 µg/mL and the MIC (Candida albicans [9]) was > 20 µg/mL. For the same compound, the MFC (Candida albicans [10]) was > 20 µg/mL.

In the case of `C[n+]1cccc(N(CCCCCC2CCCCC2)c2ccccc2C(F)(F)F)c1.[I-]`, the IC50 (Candida albicans [2]) is reported as 2.6 µg/mL, the MIC (Cryptococcus neoformans [5]) is reported as 5 µg/mL and the IC50 (Cryptococcus neoformans [6]) is reported as 2.3 µg/mL. The MFC (Cryptococcus neoformans [7]) was 5 µg/mL, the MIC (Candida albicans [9]) was 5 µg/mL and the MFC (Candida albicans [10]) was 5 µg/mL. For the same compound, the inhibition (Aspergillus fumigatus [11]) was “inactive”.

With `C[n+]1cccc(N(CCCCCC2CCCCC2)c2ccccc2C#N)c1.[I-]` the CC50 at 48 h [4] was > 10 µg/mL, the MIC (Cryptococcus neoformans [5]) was 10 µg/mL and the IC50 (Cryptococcus neoformans [6]) was 6.6 µg/mL. For the same compound, the MFC (Cryptococcus neoformans [7]) was 20 µg/mL and the inhibition (Aspergillus fumigatus [11]) was “inactive”.

With `C[n+]1cccc(N(CCCCCC2CCCCC2)c2cccc(Cl)c2)c1.[I-]` the MFC (Aspergillus fumigatus [1]) was 20 µg/mL, the IC50 (Candida albicans [2]) was 3 µg/mL and the IC50 (Aspergillus fumigatus [3]; [12]) was 12.4 µg/mL. For the same compound, the CC50 at 48 h [4] was > 10 µg/mL, the MIC (Cryptococcus neoformans [5]) was 1.3 µg/mL and the IC50 (Cryptococcus neoformans [6]) was 0.7 µg/mL. It also gave an MFC (Cryptococcus neoformans [7]) of 1.3 µg/mL, an MIC (Aspergillus fumigatus [8]) of 20 µg/mL and an MIC (Candida albicans [9]) of 5 µg/mL. It also gave an MFC (Candida albicans [10]) of 10 µg/mL.
